These results are taken from paper PMC8628544 (Developmental cell, 2021).

Data set [1] has as its system human ESC-derived cardiomyocytes. Nature of the data set: Cardiomyocyte differentiation of hESCs. Type of data set: cell-based. Conditions: for gene expression in DKO cultures / fraction of TNNT2+ cells in DKO cultures: NR2F1/2 DKO.
The test system of data set [2] is E10.5 embryo cultures of Sptlc2^f/f Cdh5^CreERT2 mice. Nature of the data set: Rescue experiments using ex-vivo embryo culture. The arrangement: species or system mouse. Particulars: 25 nM 1-deoxySO-BSA; 24 hours; 4-OH-TMX. The gist of the method: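 Embryos were cultured in DMEM-F12 with 15% KSR, N2, Glutamax and Pen-Strep. Medium held 1 µM 4-OH-TMX, 5 µM sphingolipid-precursor-BSA and 25 nM test compound-BSA; controls received vehicle-BSA instead. Culture ran in O2-flushed sealed 50 mL tubes on a roller at 37°C, 5% CO2, for 24 h.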

The test system of a further data set is mouse LECs. In kind it is cell-based. In a few lines: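 LECs were isolated from collagenase D/dispase-digested mouse lymph nodes and grown overnight in semi-synthetic medium (DMEM, Hepes, 1% BSA, ITS-A, 1% FBS) with 1 µM sphingolipid-precursor-BSA. Deletion was induced with 0.5–1 µM 4-OH-TMX. Test compound-BSA (50–100 nM) or vehicle was added, with media renewed daily. At 24 h, cells were fixed and immunostained for NR2F2, Prox1 and […], then imaged by confocal microscopy.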

The target in data set [3] is NR2F1(LBD)-GAL4(DBD) fusion protein (Mus musculus, UniProt Q60632). The experiment in a line: NR2F1. Particulars: Figure S1C. In kind it is cell-based.
NR2F1(LBD)-GAL4(DBD) fusion protein, sequence (P04386 1-147 partner limits assumed, one chain of several): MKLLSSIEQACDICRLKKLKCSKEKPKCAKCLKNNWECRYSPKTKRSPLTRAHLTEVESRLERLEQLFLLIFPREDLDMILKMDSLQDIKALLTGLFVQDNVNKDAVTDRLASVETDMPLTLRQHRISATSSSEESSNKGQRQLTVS
A further data set concerns the target T1, NR2F1 LBD (Mus musculus, UniProt Q60632).
T1 sequence (Q60632 183-422): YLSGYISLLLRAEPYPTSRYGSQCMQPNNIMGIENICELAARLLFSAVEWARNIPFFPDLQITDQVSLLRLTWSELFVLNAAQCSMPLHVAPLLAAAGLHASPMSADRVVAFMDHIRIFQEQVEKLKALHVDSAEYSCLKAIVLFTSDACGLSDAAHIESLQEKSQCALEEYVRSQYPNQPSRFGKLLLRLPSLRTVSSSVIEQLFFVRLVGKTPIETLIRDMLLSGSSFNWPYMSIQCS
The experiment in a line: Metabolite pull-down / displacement with FLAG-tagged LBD and LC-MS. In kind it is binding. Conditions: 500 nM retinoic acid in medium.

For another data set, the target named is T2, RARA LBD (Homo sapiens, UniProt P10276).
T2 sequence (P10276 183-417 limits assumed): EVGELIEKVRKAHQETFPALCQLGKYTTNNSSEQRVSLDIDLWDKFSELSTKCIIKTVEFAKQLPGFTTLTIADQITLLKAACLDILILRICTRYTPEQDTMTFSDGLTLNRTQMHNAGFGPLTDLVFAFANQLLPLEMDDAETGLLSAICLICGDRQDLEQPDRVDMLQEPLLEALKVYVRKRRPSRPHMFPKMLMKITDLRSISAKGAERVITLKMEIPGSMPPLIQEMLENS
Nature of the data set: Metabolite pull-down with FLAG-tagged control LBD and LC-MS. In kind it is binding. Particulars: C18+ mode; 500 nM all-trans-retinoic acid in medium; p-value 0.01.

For data set [4], the system named is NR2F2. Particulars: at high concentrations; ref Kruse et al., 2008; cited from earlier work.
The next data set has as its target NR2F1/2. Conditions: read-out: Kd for NR2F1/2; ref Kruse et al., 2008; cited from earlier work.
In data set [5] the target is fluorescein-labeled SRC2-2 peptide. The experiment in a line: fluorescence polarisation. In general terms: Fluorescence polarisation rises when a labelled molecule tumbles more slowly, as on binding a larger partner.
For data set [6] the target is unchanged. The experiment in a line: fluorescence polarisation. This is another data set of the same source.
The target is the same in data set [7]. The experiment in a line: fluorescence polarisation. This is another data set of the same source.
Data set [8] relates to NR2F2. The experiment in a line: NR2F2 reporter activity in HEK-293FT cells. Particulars: 1 µM. Type of data set: cell-based. The gist of the method:
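HEK-293FT cells plated at 5 x 10^4 per well the day before, then PEI-transfected in antibiotic-free DMEM with 1% FBS. Each well received reporter plasmid, NHR plasmid and a Renilla normalisation plasmid. 24 h after transfection, test compound-BSA complexes diluted in 1% FBS medium were added. Dual luciferase read-out.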

A further data set deals with HEK-293FT cells. The experiment in a line: Cell viability of HEK-293FT cells. Particulars: 1 µM. In kind it is cell-based, human.
Where [9] appears, read: 1 µM from day 1, WT, day 6, bulk RNA-seq.

pKd: −log10 of the molar value. Where two headings read alike, the source gives them in different places.

Take `CCC/C=C\CCCCCCCCCC[C@@H](O)[C@H](C)N` [1-deoxySO-14Z, 1-deoxysphingosine (14Z)]: in data set [1], the “gene expression in DKO cultures” value was “minimally affected”. Besides, in data set [1] (1.5 µM from day 3), the “fraction of TNNT2+ cells in DKO cultures” value was “did not increase”. The “cardiac development in embryo cultures” value in data set [2] is on record as “partially rescued”. Moreover, the “number of viable cells in Sptlc2 deleted cultures” value in the data set on mouse LECs (4OH-TMX, medium with D-erythroSO, Figure S3C) is on record as “restored”. For the same compound, the “other lymphatic endothelial markers (LYVE1 and NR2F2)” value in the data set on mouse LECs (within 24 hours after 4OH-TMX) is reported as “no effects were observed”. For the same compound, in the data set with mouse LECs (within 24 hours after 4OH-TMX, versus vehicle), the “PROX1 levels in LECs” value is recorded as “partially restored”.
With `CCCCCCCCCCCCC/C=C/[C@@H](O)[C@H](C)N` [1-deoxysphingosine], the “fraction of TNNT2+ cells in WT cultures” value in data set [1] (WT, 1.5 µM from day 3, FACS day 9) was “increased”. In [1] (WT, day 9), the “number of genes decreased by >2-fold versus vehicle” value came out at 464 and the “number of genes increased by >2-fold versus vehicle” value turned out to be 265.
With `COc1ccc(O)c2ccccc12` [4-methoxy-1-naphthol], in data set [3], the “activity of the NR2F1(LBD)-GAL4(DBD) fusion protein” value was “inhibited”.
For the compound `CC1=C(/C=C/C(C)=C/C=C/C(C)=C/C(=O)O)C(C)(C)CCC1` [retinoic acid, all-trans retinoic acid], the “metabolites with exact masses detected in the NR2F1 samples” value at NR2F1 LBD is reported as “no such metabolites were detected”. The “enrichment in RARA but not NR2F1 samples” value on RARA LBD was found to be 14.76 fold. Besides, the “agonist activity on NR2F2” value in the data set with NR2F2 [4] was “weak agonist”. At NR2F1/2, the pKd is 4.59.
For the compound `CCCCCCCCCCCCC/C=C/[C@@H](O)[C@@H](N)CO` [D-erythroSO, D-erythro-sphingosine], the “gene expression in DKO cultures” value in [1] was “minimally affected”. Besides, the “fraction of TNNT2+ cells in DKO cultures” value in [1] (1.5 µM from day 3) is given as “did not increase”.
NR2F1/2-LBD: the pKd in data set [5] is 7.17; in data set [6], under 6.52; in data set [7] it was under 6.52.
Consider `CCCCCCC(=O)CCCCCC/C=C/C[C@@H](O)[C@H](O)[C@@](N)(CO)C(=O)O` [myriocin], for which, in data set [1] (setting [9]), the “number of downregulated genes versus vehicle” value amounted to 850 and the “number of upregulated genes versus vehicle” value is on record as 1121. Besides, in the data set with NR2F2 [8], the NR2F2 reporter activity result is on record as “partially suppress”. Besides, in the data set on HEK-293FT cells, the cell viability result was “without loss of cell viability”.
